Most compounds without a hit are left out; they make up all but 2.3% or so of the library.
TRPC4 PAM – positive allosteric modulators of TRPC4, primary screen, cell-based, mouse TRPC4beta, HEK293 mu-opioid, Fluo-4 calcium; Short transient receptor potential channel 4 (Mus musculus), Q9QUQ5; DAMGO EC20, Fluo-4 Ca2+ flux; stronger effect = higher value; B-score at 10 µM; 0.42% of 310,000 active; AID 2227, 2009;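 active = B-score of calcium response area above 5 SD of library B-scores, with initial fluorescence ratio within 5 SD of library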;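 also: B-score of integrated fluorescence ratio over time as area under calcium response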
Target sequence (Q9QUQ5 whole entry, looked up): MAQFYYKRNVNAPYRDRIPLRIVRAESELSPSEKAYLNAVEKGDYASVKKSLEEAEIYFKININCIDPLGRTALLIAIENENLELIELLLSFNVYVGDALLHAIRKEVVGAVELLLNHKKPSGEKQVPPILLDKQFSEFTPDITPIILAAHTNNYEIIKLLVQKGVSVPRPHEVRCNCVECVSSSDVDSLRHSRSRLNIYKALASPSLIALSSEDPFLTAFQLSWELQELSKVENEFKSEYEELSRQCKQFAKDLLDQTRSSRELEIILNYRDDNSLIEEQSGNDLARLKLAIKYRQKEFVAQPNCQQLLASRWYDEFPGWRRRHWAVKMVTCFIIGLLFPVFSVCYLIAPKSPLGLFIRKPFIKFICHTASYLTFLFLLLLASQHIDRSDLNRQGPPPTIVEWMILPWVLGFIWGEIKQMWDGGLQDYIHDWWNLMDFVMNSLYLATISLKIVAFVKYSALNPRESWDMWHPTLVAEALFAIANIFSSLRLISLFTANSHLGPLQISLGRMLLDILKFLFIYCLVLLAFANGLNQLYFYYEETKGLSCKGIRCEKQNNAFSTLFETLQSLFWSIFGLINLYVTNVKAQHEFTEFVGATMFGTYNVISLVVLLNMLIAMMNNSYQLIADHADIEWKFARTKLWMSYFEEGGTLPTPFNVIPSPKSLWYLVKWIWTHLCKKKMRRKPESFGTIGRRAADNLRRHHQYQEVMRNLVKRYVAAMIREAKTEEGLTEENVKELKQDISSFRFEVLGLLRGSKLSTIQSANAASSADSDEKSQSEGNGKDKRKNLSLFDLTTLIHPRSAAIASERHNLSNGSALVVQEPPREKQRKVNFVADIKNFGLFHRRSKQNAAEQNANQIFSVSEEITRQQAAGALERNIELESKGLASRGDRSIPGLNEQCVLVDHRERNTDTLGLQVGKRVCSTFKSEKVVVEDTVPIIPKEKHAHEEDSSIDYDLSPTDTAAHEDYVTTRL
TRPC4 agonist – activators of mouse TRPC4 channel, primary screen, Fluo4 calcium, HEK293 TRPC4beta/mu-opioid cells. AID 2237, 2010. Fluo4 calcium fluorescence; stronger effect = higher value. 0.49% of 310,000 active. Short transient receptor potential channel 4 (Mus musculus), Q9QUQ5. B-score at 10 µM;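 active = B-score above 5 SD of library B-scores, and initial fluorescence ratio not above library mean plus 5 SD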;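 also: positive B-score marks a calcium rise read as TRPC4 activation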
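Material: HEK293 stable line with TRPC4beta plus mu-opioid receptor; technique: Fluo4 calcium-sensitive dye fluorescence, kinetic, 1 Hz baseline; timing: Fluo4 dye loading 45 min at room temperature, 110 s recording; controls: assay buffer as low control, maximal DAMGO as high control; read-out: integrated baseline-normalised fluorescence ratio, converted to per-well B score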
TRPC6 inh – mouse TRPC6 channel inhibitors, primary screen, cell-based, HEK293, membrane potential dye; ACh-evoked depolarization; stronger effect = lower value; Short transient receptor potential channel 6 (Mus musculus), Q61143; B-score at 10 µM; 1.1% of 310,000 active;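 active = B-score under library mean minus 3 SD, initial fluorescence not abnormally high, positive integrated signal ratio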;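 also: B-score derived from integrated fluorescence ratio over the kinetic read; more negative B-score means stronger inhibition of depolarization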
TRPC6 act – mouse TRPC6 channel activators, primary screen, cell-based, HEK293, membrane potential dye; Short transient receptor potential channel 6 (Mus musculus), Q61143; HEK293-TRPC6 membrane potential dye fluorescence; stronger effect = higher value; AID 2550, 2010; 0.13% of 310,000 active; B-score at 10 µM;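 active = B-score of the integrated fluorescence ratio above library mean plus 3 SD, and starting fluorescence ratio within library mean plus 5 SD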;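 also: higher score means more depolarization so channel activation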
TRPC4 block – inhibitors of mouse TRPC4 channel, primary screen, Fluo4 calcium, HEK293 TRPC4beta/mu-opioid cells; DAMGO-evoked Fluo4 calcium flux; stronger effect = lower value; B-score at 10 µM; 0.39% of 300,000 active;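 active = B-score over 3 SD under the library average, no early fluorescence shift, positive overall ratio signal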
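Assay system: TRPC4beta/mu-opioid receptor HEK293 cell line; compound dosing: single concentration per test compound; detection: Fluo4 Ca2+ flux fluorescence; evaluation: per-well B score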
TRPC4 spec 2 – second selectivity test of TRPC6 inhibitors: effect on mouse TRPC4 | HEK293 TRPC4/MOR, membrane potential dye fluorescence; channel activated by saturating DAMGO dose | inhibition, % at 10 µM | shares compounds with TRPC6 inh | AID 2776 | 42% of 920 active;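 active = compounds whose fluorescence signal differed from control wells by over 3 SD, either direction, in both duplicate plates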
TRPC4 spec – mouse TRPC4 modulation by TRPC6 hits, confirmation, selectivity assay for TRPC6 inhibitor project, cell-based, HEK293 TRPC4/mu-opioid, membrane potential dye | membrane potential fluorescence | activity change, negative = inhibition, % at 10 µM | 61% of 920 active | shares compounds with TRPC6 inh;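 active = rise or fall in signal beyond 3 SD of buffer-only wells in both replicate plates, either sign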;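 also: integrated kinetic ratio of fluorescence range over baseline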
HEK293 MPD ctr 2-1 – nonspecific membrane potential effects, parental HEK293, confirmation, counter-screen for TRPC6 inhibitor project, cell-based, second counter screen. shares compounds with TRPC6 inh. parental HEK293 membrane potential dye fluorescence; maximal acetylcholine challenge after compound addition. signal change vs control, % at 10 µM. 31% of 920 active;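 active = membrane potential signal moving either way by over 3 SD of the maximum-effect control, in both duplicate plates, meaning non-specific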
HEK293 MPD ctr-1 – membrane potential modulation in parental HEK293, confirmation, counter-screen for TRPC6 inhibitor project, cell-based; shares compounds with TRPC6 inh; parental HEK293 membrane potential dye fluorescence; membrane potential signal change, % at 10 µM; 60% of 920 active; AID 2780, 2010;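 active = membrane potential signal shifting up or down by more than 3 SD of buffer-only wells, on both duplicate plates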
HEK293 MPD ctr-2 – parental HEK293 membrane potential modulation, confirmation, counter-screen for TRPC6 modulator project, cell-based; shares compounds with TRPC6 inh; membrane potential dye fluorescence; membrane potential signal change, % at 10 µM; 51% of 2,400 active;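 active = membrane potential signal moves up or down beyond 5 SD from buffer-only wells, on both duplicate plates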
HEK293 MPD ctr 2-2 – second counter-screen for TRPC6 modulators: effect in parental HEK293 cells. shares compounds with TRPC6 inh. membrane potential dye fluorescence; after compound, maximal acetylcholine stimulation. inhibition, % at 10 µM. 14% of 2,400 active. AID 488926;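 active = membrane potential signal drops by more than 5 SD from the mean control signal, in both duplicate plates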;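 also: plate controls were acetylcholine ECmax control wells for no effect and buffer only wells for full effect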
TRPC4/MOR mod – TRPC4 modulation by TRPC6 hit compounds, confirmation, selectivity assay for TRPC6 modulator project, cell-based, HEK293 TRPC4/mu-opioid, membrane potential dye, mouse | shares compounds with TRPC6 inh | membrane potential fluorescence | percent change from control (negative = decrease, positive = increase), % at 10 µM | 69% of 2,400 active | AID 488927, 2010;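 active = membrane potential signal moved up or down beyond 5 SD of buffer control wells, in both duplicate plates, actives on both sides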;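 also: plate controls were assay buffer wells for no effect and DAMGO maximal-effect wells for full effect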
TRPC4/MOR inh 2 – second check of whether TRPC6 modulators also affect mouse TRPC4 | shares compounds with TRPC6 inh | HEK293 TRPC4/mu-opioid, membrane potential dye fluorescence; stimulated with maximal-effect DAMGO | inhibition, % at 10 µM | 55% of 2,400 active;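 active = drop in membrane potential signal beyond 5 SD of the control wells in both duplicate plates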;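 also: TRPC4 counter screen for TRPC6 hits run under conditions tuned for TRPC6 not TRPC4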
TRPC6 block conf – mouse TRPC6 channel inhibitors, confirmation, HEK293 cells, membrane potential dye, duplicate; shares compounds with TRPC6 inh; ACh-evoked depolarization; inhibition, % at 10 µM; 43% of 3,300 active; AID 488960, 2010;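 active = fluorescence ratio falls more than 5 SD below the full-stimulation control mean, in both duplicate runs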;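 also: integrated fluorescence ratio of peak minus minimum over baseline after agonist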
TRPC6 act confirm – mouse TRPC6 channel activators, confirmation, HEK293 cells, membrane potential dye, duplicate; 11% of 2,800 active; HEK293-TRPC6 membrane potential dye fluorescence, FDSS; activation, % at 10 µM; shares compounds with TRPC6 inh;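 active = ratio signal rise beyond 5 SD above unstimulated control wells' mean, seen in both duplicate runs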;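 also: plate controls were buffer EC0 wells for no effect and acetylcholine ECmax response for full effect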
* marks the source's active call; other numbers are inactive results; i = inactive; / = no result given.

SMILES | TRPC4 PAM | TRPC4 agonist | TRPC6 inh | TRPC6 act | TRPC4 block | TRPC6 block conf | TRPC6 act confirm | others
CC1CCC(C(C)C)C(OCC[N+](C)(C)C)C1 (configuration not stated) | i | i | -7.7* | i | i | 80%* | i | TRPC4 spec 2=i;TRPC4 spec=i;HEK293 MPD ctr 2-1=4.5%*;HEK293 MPD ctr-1=i
NC(=O)c1ccsc1NC(=O)COC(=O)c1cc(Cl)ccc1O | i | i | i | i | i | / | /
CCOC(=O)c1ccccc1NC(=O)COC(=O)C1CCCC1 | i | i | -8.1* | 14* | i | 58%* | 118%* | HEK293 MPD ctr-2=137%*;HEK293 MPD ctr 2-2=i;TRPC4/MOR mod=32%*;TRPC4/MOR inh 2=i
N=c1c(C(=O)NCC2CCCO2)cc2c(=O)n3ccccc3nc2n1C1CCCCC1 (configuration not stated) | i | i | -5.4* | i | i | i | i | HEK293 MPD ctr-2=-100%*;HEK293 MPD ctr 2-2=i;TRPC4/MOR mod=-24%*;TRPC4/MOR inh 2=i
CC1(c2ccccc2)NC(=O)N(CC(=O)NCc2cccc(Cl)c2)C1=O (configuration not stated) | i | i | i | i | i | / | /
COc1ccccc1NC(=O)C(C)OC(=O)CCSc1ccc(F)cc1 (configuration not stated) | i | i | i | i | i | / | /
Cc1ccc(NC(=O)CC2S/C(=N/c3nccs3)N(C)C2=O)c(C)c1 (configuration not stated) | i | i | i | i | i | / | /
O=C(CSc1nc(COc2ccccc2)nc2ccccc12)NC1CCCC1 | i | i | i | i | i | / | /
COC(=O)C1=C(C)N(Cc2ccccc2)C(=O)N[C@H]1c1ccccc1 | i | i | i | i | i | / | /

Assay outcomes: PubChem BioAssay, Johns Hopkins Ion Channel Center
